Test results taken from ChEMBL document CHEMBL1149790, “Synthesis of some novel thiourea derivatives obtained from 5-[(4-aminophenoxy)methyl]-4-alkyl/aryl-2,4-dihydro-3H-1,2,4-triazole-3-thiones and evaluation as antiviral/anti-HIV and anti-tuberculosis agents” (Eur J Med Chem, 2008).
≈ marks a conversion by molar mass, not a printed value.

Experiments:
Human alphaherpesvirus 1 [1] = assay: Antiviral activity against thymidine kinase deficient and acyclovir resistant HSV1 KOS in human HEL cells assessed as reduction of virus-induced cytopathogenicity; type: functional; settings: Human alphaherpesvirus 1, KOS
Method in brief: (§1)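 Confluent cell monolayers (E6SM, HEL, HeLa or Vero, per line) inoculated with 100 CCID50 virus; 1 h adsorption, residual virus removed, then incubated with compound at 400, 200, 100 … µg/ml. Cytopathicity scored once complete in untreated virus controls; MIC = concentration inhibiting virus-induced cytopathicity.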

Human alphaherpesvirus 1 [2] = assay: Antiviral activity against HSV1 KOS in human E6SM cells assessed as reduction of virus-induced cytopathogenicity; type: functional; settings: Human alphaherpesvirus 1, KOS; method in brief: as §1
[3] = tested on: Human immunodeficiency virus 1; assay: Antiviral activity against HIV1 3B in human MT4 cells assessed as protection against virus-induced cytopathogenicity by MTT assay; type: functional, organism-based; set-up: Activity: concentration or dose not given beside the values; settings: for IC50: Human immunodeficiency virus 1, 3B, MT4
Method in brief: (§2)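 MT-4 cells at 6 × 10⁵ cells/ml infected with HIV-1 IIIB or HIV-2 ROD at 100–300 CCID50; compounds in serial five-fold dilutions, triplicate mock- and virus-infected wells. MTT viability read at 540 and 690 nm after 5 days, median OD of three wells; EC50 = 50% protection from viral cytopathic effect.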

Human alphaherpesvirus 1 [4] = assay: Antiviral activity against HSV1 KOS in human HEL cells assessed as reduction of virus-induced cytopathogenicity; type: functional; settings: Human alphaherpesvirus 1, KOS; method in brief: as §1
Sindbis virus = assay: Antiviral activity against Sindbis virus in african green monkey Vero cells assessed as reduction of virus-induced cytopathogenicity; type: functional; method in brief: as §1
Coxsackievirus B4 [5] = assay: Antiviral activity against Coxsackie virus B4 in human HeLa cells assessed as inhibition of virus-induced cytopathogenicity; type: functional; settings: Enterovirus B; method in brief: as §1
[6] = Cytotoxicity against human E6SM cells; type: cell-based; settings: E6SM cells
Method in brief: (§3)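 Uninfected cell cultures exposed to test compounds alongside antiviral assays; minimum cytotoxic concentration (MCC) = concentration causing a microscopically detectable alteration of cell morphology.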

[7] = tested on: Vesicular stomatitis virus; assay: Antiviral activity against in Vesicular stomatitis virus in human HEL cells assessed as reduction of virus-induced cytopathogenicity; type: functional; method in brief: as §1
[8] = Cytotoxicity against human MT4 cells by MTT assay; type: cell-based
Method in brief: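 Mock-infected MT-4 cells (6 × 10⁵ cells/ml) with serial five-fold compound dilutions in triplicate; MTT reduction read at 540 and 690 nm after 5 days, median OD of three wells; CC50 = concentration reducing OD540 of mock-infected control by 50%.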

[9] = Cytotoxicity against human HEL cells assessed as alteration of cell morphology; type: cell-based; method in brief: as §3
Human alphaherpesvirus 2 [10] = assay: Antiviral activity against HSV2 G in human E6SM cells assessed as reduction of virus-induced cytopathogenicity; type: functional; settings: Human alphaherpesvirus 2, G; method in brief: as §1
Human alphaherpesvirus 1 [11] = assay: Antiviral activity against thymidine kinase deficient and acyclovir resistant HSV1 KOS in human E6SM cells assessed as reduction of virus-induced cytopathogenicity; type: functional; settings: Human alphaherpesvirus 1, KOS; method in brief: as §1
[12] = tested on: Vesicular stomatitis virus; assay: Antiviral activity against vesicular stomatitis virus in human HeLa cells assessed as inhibition of virus-induced cytopathogenicity; type: functional; method in brief: as §1
Coxsackievirus B4 [13] = assay: Antiviral activity against Coxsackie virus B4 in african green monkey Vero cells assessed as reduction of virus-induced cytopathogenicity; type: functional; settings: Enterovirus B; method in brief: as §1
[14] = tested on: Human immunodeficiency virus 2; assay: Antiviral activity against HIV2 ROD in human MT4 cells assessed as protection against virus-induced cytopathogenicity by MTT assay; type: functional, organism-based; set-up: Activity: concentration or dose not given beside the values; settings: for IC50: Human immunodeficiency virus 2, ROD, MT4; method in brief: as §2
Punta Toro virus = assay: Antiviral activity against Punta Toro virus in african green monkey Vero cells assessed as reduction of virus-induced cytopathogenicity; type: functional; method in brief: as §1
[15] = Cytotoxicity against human HeLa cells; type: cell-based; method in brief: as §3
Vero = assay: Cytotoxicity against african green monkey Vero cells; type: cell-based; settings: chlorocebus sabaeus; method in brief: as §3
[16] = tested on: Vesicular stomatitis virus; assay: Antiviral activity against in Vesicular stomatitis virus in human E6SM cells assessed as reduction of virus-induced cytopathogenicity; type: functional; method in brief: as §1
Human respirovirus 3 = assay: Antiviral activity against Parainfluenza 3 virus in african green monkey Vero cells assessed as reduction of virus-induced cytopathogenicity; type: functional; method in brief: as §1
Human alphaherpesvirus 2 [17] = assay: Antiviral activity against HSV2 G in human HEL cells assessed as reduction of virus-induced cytopathogenicity; type: functional; settings: Human alphaherpesvirus 2, G; method in brief: as §1
[18] = tested on: Respiratory syncytial virus; assay: Antiviral activity against respiratory syncytial virus in human HeLa cells assessed as inhibition of virus-induced cytopathogenicity; type: functional; method in brief: as §1
[19] = tested on: Mammalian orthoreovirus 1; assay: Antiviral activity against Reo virus 1 in african green monkey Vero cells assessed as reduction of virus-induced cytopathogenicity; type: functional; method in brief: as §1

| SMILES | MIC (Human alphaherpesvirus 1 [1]) | MIC (Human alphaherpesvirus 1 [2]) | Activity [3] | IC50 [3] | MIC (Human alphaherpesvirus 1 [4]) | MIC (Sindbis virus) | MIC (Coxsackievirus B4 [5]) | MCC [6] | MIC [7] | CC50 [8] | MCC [9] | MIC (Human alphaherpesvirus 2 [10]) | MIC (Human alphaherpesvirus 1 [11]) | MIC [12] | MIC (Coxsackievirus B4 [13]) | Activity [14] | IC50 [14] | MIC (Punta Toro virus) | MCC [15] | Activity (Vero) | also measured |
| --- | --- | --- | --- | --- | --- | --- | --- | --- | --- | --- | --- | --- | --- | --- | --- | --- | --- | --- | --- | --- | --- |
| S=C(Nc1ccc(Cl)cc1)Nc1ccc(-c2n[nH]c(=S)n2-c2ccccc2)cc1 | > 16 µg/mL | > 16 µg/mL | 4.5% | > 10.3 µg/mL | > 16 µg/mL | > 16 µg/mL | > 16 µg/mL | ≥ 16 µg/mL | > 16 µg/mL | 10.3 µg/mL (≈ 23.5 µM) | ≥ 16 µg/mL | > 16 µg/mL | > 16 µg/mL | > 16 µg/mL | > 16 µg/mL | 31% | > 10.3 µg/mL | > 16 µg/mL | 80 µg/mL | >= 16 ug ml-1 | MIC [16]: > 16 µg/mL; MIC (Human respirovirus 3): > 16 µg/mL; MIC (Human alphaherpesvirus 2 [17]): > 16 µg/mL; MIC [18]: > 16 µg/mL; MIC [19]: > 16 µg/mL |
| Cn1c(-c2ccc(NC(=S)Nc3ccccc3)cc2)n[nH]c1=S | 48 µg/mL (≈ 141 µM) | > 80 µg/mL | 35% | > 42.8 µg/mL | > 80 µg/mL | > 80 µg/mL | > 16 µg/mL | 400 µg/mL | > 80 µg/mL | 42.8 µg/mL (≈ 125 µM) | 400 µg/mL | > 80 µg/mL | 48 µg/mL (≈ 141 µM) | > 16 µg/mL | > 80 µg/mL | 10% | > 42.8 µg/mL | > 80 µg/mL | 80 µg/mL | 400 µg/mL | MIC [16]: > 80 µg/mL; MIC (Human respirovirus 3): > 80 µg/mL; MIC (Human alphaherpesvirus 2 [17]): > 80 µg/mL; MIC [18]: > 16 µg/mL; MIC [19]: > 80 µg/mL |
| C=CCNC(=S)Nc1ccc(-c2n[nH]c(=S)n2-c2ccccc2)cc1 | > 80 µg/mL | > 80 µg/mL | 13.5% | > 55.1 µg/mL | > 80 µg/mL | > 400 µg/mL | > 400 µg/mL | ≥ 80 µg/mL | > 80 µg/mL | 55.1 µg/mL (≈ 150 µM) | ≥ 80 µg/mL | > 80 µg/mL | > 80 µg/mL | > 400 µg/mL | > 400 µg/mL | 0% | > 55.1 µg/mL | > 400 µg/mL | ≥ 400 µg/mL | >= 400 ug ml-1 | MIC [16]: > 80 µg/mL; MIC (Human respirovirus 3): > 400 µg/mL; MIC (Human alphaherpesvirus 2 [17]): > 80 µg/mL; MIC [18]: > 400 µg/mL; MIC [19]: > 400 µg/mL |
| CCCCCCNC(=S)Nc1ccc(-c2n[nH]c(=S)n2-c2ccccc2)cc1 | > 16 µg/mL | > 16 µg/mL | 16% | > 3.99 µg/mL | > 16 µg/mL | > 80 µg/mL | > 80 µg/mL | ≥ 16 µg/mL | > 16 µg/mL | 3.99 µg/mL (≈ 9.69 µM) | ≥ 16 µg/mL | > 16 µg/mL | > 16 µg/mL | > 80 µg/mL | > 80 µg/mL | 3% | > 3.99 µg/mL | > 80 µg/mL | 400 µg/mL | 400 µg/mL | MIC [16]: > 16 µg/mL; MIC (Human respirovirus 3): > 80 µg/mL; MIC (Human alphaherpesvirus 2 [17]): > 16 µg/mL; MIC [18]: > 80 µg/mL; MIC [19]: > 80 µg/mL |
| C=CCNC(=S)Nc1ccc(-c2n[nH]c(=S)n2CC=C)cc1 | 240 µg/mL (≈ 724 µM) | > 80 µg/mL | 6.5% | > 65.4 µg/mL | > 80 µg/mL | > 80 µg/mL | > 80 µg/mL | ≥ 80 µg/mL | > 80 µg/mL | 65.4 µg/mL (≈ 197 µM) | ≥ 80 µg/mL | > 80 µg/mL | 240 µg/mL (≈ 724 µM) | > 80 µg/mL | > 80 µg/mL | 0% | > 65.4 µg/mL | > 80 µg/mL | 400 µg/mL | >= 80 ug ml-1 | MIC [16]: > 80 µg/mL; MIC (Human respirovirus 3): > 80 µg/mL; MIC (Human alphaherpesvirus 2 [17]): > 80 µg/mL; MIC [18]: > 80 µg/mL; MIC [19]: > 80 µg/mL |
| CCNC(=S)Nc1ccc(-c2n[nH]c(=S)n2C)cc1 | 240 µg/mL (≈ 818 µM) | 240 µg/mL (≈ 818 µM) | 3% | > 82.4 µg/mL | 240 µg/mL (≈ 818 µM) | > 80 µg/mL | > 80 µg/mL | ≥ 400 µg/mL | > 400 µg/mL | 82.4 µg/mL (≈ 281 µM) | ≥ 400 µg/mL | 240 µg/mL (≈ 818 µM) | 240 µg/mL (≈ 818 µM) | > 80 µg/mL | > 80 µg/mL | 0% | > 82.4 µg/mL | > 80 µg/mL | 400 µg/mL | 400 µg/mL | MIC [16]: > 400 µg/mL; MIC (Human respirovirus 3): > 80 µg/mL; MIC (Human alphaherpesvirus 2 [17]): 240 µg/mL (≈ 818 µM); MIC [18]: > 80 µg/mL; MIC [19]: > 80 µg/mL |
